Bioassay records (PubChem BioAssay)
TRPC6 inh = mouse TRPC6 channel inhibition; Q61143; 1.1% of 310,000 active; B-score at 10 µM; HEK293-TRPC6, membrane potential dye, ACh-evoked depolarization; hits give low values;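 active = B-score under library mean minus 3 SD, initial fluorescence not abnormally high, positive integrated signal ratio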;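 note: B-score derived from integrated fluorescence ratio over the kinetic read; more negative B-score means stronger inhibition of depolarization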
TRPC6 act = activators of mouse TRPC6 channel | Q61143 | HEK293-TRPC6 membrane potential dye fluorescence; hits give high values | B-score at 10 µM | 0.13% of 310,000 active | AID 2550;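 active = B-score of the integrated fluorescence ratio above library mean plus 3 SD, and starting fluorescence ratio within library mean plus 5 SD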;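 note: higher score means more depolarization so channel activation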
TRPC4 act = opens the mouse TRPC4 cation channel | Q9QUQ5 | HEK293 TRPC4beta/mu-opioid, Fluo4 calcium fluorescence; hits give high values | B-score at 10 µM | 0.49% of 310,000 active | AID 2237;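 active = B-score above 5 SD of library B-scores, and initial fluorescence ratio not above library mean plus 5 SD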;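 note: positive B-score marks a calcium rise read as TRPC4 activation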
Target sequence (Q9QUQ5 whole entry, looked up): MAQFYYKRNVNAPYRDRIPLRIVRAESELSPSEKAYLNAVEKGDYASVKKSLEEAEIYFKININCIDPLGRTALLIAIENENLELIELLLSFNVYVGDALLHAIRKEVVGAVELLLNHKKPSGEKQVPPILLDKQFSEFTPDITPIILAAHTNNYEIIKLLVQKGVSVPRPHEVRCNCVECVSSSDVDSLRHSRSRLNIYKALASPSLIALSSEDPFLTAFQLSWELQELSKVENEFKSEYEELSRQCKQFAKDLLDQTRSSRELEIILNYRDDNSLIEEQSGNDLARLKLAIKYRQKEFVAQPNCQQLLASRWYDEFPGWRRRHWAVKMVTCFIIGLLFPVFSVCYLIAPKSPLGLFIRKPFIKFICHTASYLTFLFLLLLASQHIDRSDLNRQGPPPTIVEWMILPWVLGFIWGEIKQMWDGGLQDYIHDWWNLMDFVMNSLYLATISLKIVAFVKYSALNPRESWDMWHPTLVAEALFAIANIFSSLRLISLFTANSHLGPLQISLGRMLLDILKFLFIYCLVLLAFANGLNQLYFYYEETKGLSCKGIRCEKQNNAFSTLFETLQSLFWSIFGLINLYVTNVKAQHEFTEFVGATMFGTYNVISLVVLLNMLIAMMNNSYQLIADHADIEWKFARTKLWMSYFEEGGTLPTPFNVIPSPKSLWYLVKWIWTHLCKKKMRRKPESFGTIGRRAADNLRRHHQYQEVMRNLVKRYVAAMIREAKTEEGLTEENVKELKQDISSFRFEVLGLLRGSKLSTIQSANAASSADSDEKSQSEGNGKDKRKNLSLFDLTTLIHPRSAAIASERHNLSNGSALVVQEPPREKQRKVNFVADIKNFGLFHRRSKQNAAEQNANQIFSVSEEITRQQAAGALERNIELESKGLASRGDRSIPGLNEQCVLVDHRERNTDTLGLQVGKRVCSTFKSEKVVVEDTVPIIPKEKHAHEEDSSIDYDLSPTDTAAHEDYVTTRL
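Test system: HEK293 cells stably co-expressing mouse TRPC4beta and mu-opioid receptor | Schedule: Fluo4 dye loading 45 min at room temperature, 110 s recording | Measured by: Kinetic Fluo4 calcium fluorescence, 5 s baseline at 1 Hz | Evaluation: B score of integrated ratio | Controls: Buffer (low) and maximal DAMGO (high)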
TRPC4 block = inhibitors of mouse TRPC4 channel; Q9QUQ5; HEK293 TRPC4beta/mu-opioid, DAMGO-evoked Fluo4 calcium flux; hits give low values; B-score at 10 µM; 0.39% of 300,000 active;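 active = B-score over 3 SD under the library average, no early fluorescence shift, positive overall ratio signal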
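Assay system: HEK293 cells with stable TRPC4beta plus mu-opioid receptor expression; Probe or stimulus: DAMGO in two steps, submaximal then maximal; Dosing: single-point compound dosing; Measured by: Fluo4 calcium-dye fluorescence, kinetic read; Read-out basis: B score from integrated Fluo4 fluorescence ratio.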
TRPC4 potent = allosteric potentiators of mouse TRPC4 channel | Q9QUQ5 | HEK293 TRPC4beta/mu-opioid, DAMGO EC20, Fluo-4 Ca2+ flux; hits give high values | B-score at 10 µM | 0.42% of 310,000 active | AID 2227;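 active = B-score of calcium response area above 5 SD of library B-scores, with initial fluorescence ratio within 5 SD of library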;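 note: B-score of integrated fluorescence ratio over time as area under calcium response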
TRPC4 spec 2 = second selectivity test of TRPC6 inhibitors: effect on mouse TRPC4; shares compounds with TRPC6 inh; HEK293 TRPC4/MOR, membrane potential dye fluorescence; channel activated by saturating DAMGO dose; inhibition, % at 10 µM; 42% of 920 active;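 active = compounds whose fluorescence signal differed from control wells by over 3 SD, either direction, in both duplicate plates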
TRPC4 spec = tests whether TRPC6 inhibitors also affect mouse TRPC4. HEK293 TRPC4/mu-opioid, membrane potential fluorescence. 61% of 920 active. AID 2777. shares compounds with TRPC6 inh. activity change, negative = inhibition, % at 10 µM;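 active = rise or fall in signal beyond 3 SD of buffer-only wells in both replicate plates, either sign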;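 note: integrated kinetic ratio of fluorescence range over baseline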
HEK293 MPD ctr 2-1 = parental HEK293 nonspecific activity of TRPC6 inhibitors, second screen; shares compounds with TRPC6 inh; signal change vs control, % at 10 µM; 31% of 920 active; parental HEK293 membrane potential dye fluorescence; maximal acetylcholine challenge after compound addition;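 active = membrane potential signal moving either way by over 3 SD of the maximum-effect control, in both duplicate plates, meaning non-specific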
HEK293 MPD ctr-1 = checks TRPC6 inhibitor effects in parental HEK293 cells | shares compounds with TRPC6 inh | parental HEK293 membrane potential dye fluorescence | membrane potential signal change, % at 10 µM | 60% of 920 active | AID 2780;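 active = membrane potential signal shifting up or down by more than 3 SD of buffer-only wells, on both duplicate plates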
HEK293 MPD ctr-2 = parental HEK293 nonspecific activity of TRPC6 modulators; shares compounds with TRPC6 inh; membrane potential dye fluorescence; membrane potential signal change, % at 10 µM; 51% of 2,400 active;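 active = membrane potential signal moves up or down beyond 5 SD from buffer-only wells, on both duplicate plates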
HEK293 MPD ctr 2-2 = second check of TRPC6 modulator effects in parental HEK293 cells; shares compounds with TRPC6 inh; AID 488926; membrane potential dye fluorescence; after compound, maximal acetylcholine stimulation; 14% of 2,400 active; inhibition, % at 10 µM;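 active = membrane potential signal drops by more than 5 SD from the mean control signal, in both duplicate plates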;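 note: plate controls were acetylcholine ECmax control wells for no effect and buffer only wells for full effect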
TRPC4/MOR mod = tests whether TRPC6 modulators also affect mouse TRPC4. shares compounds with TRPC6 inh. HEK293 TRPC4/mu-opioid, membrane potential fluorescence. percent change from control (negative = decrease, positive = increase), % at 10 µM. 69% of 2,400 active;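 active = membrane potential signal moved up or down beyond 5 SD of buffer control wells, in both duplicate plates, actives on both sides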;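 note: plate controls were assay buffer wells for no effect and DAMGO maximal-effect wells for full effect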
TRPC4/MOR inh 2 = second check of whether TRPC6 modulators also affect mouse TRPC4. 55% of 2,400 active. shares compounds with TRPC6 inh. AID 488928. inhibition, % at 10 µM. HEK293 TRPC4/mu-opioid, membrane potential dye fluorescence; stimulated with maximal-effect DAMGO;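 active = drop in membrane potential signal beyond 5 SD of the control wells in both duplicate plates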;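 note: TRPC4 counter screen for TRPC6 hits run under conditions tuned for TRPC6 not TRPC4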
TRPC6 block conf = mouse TRPC6 inhibitor confirmation | shares compounds with TRPC6 inh | HEK293-TRPC6, membrane potential dye, ACh-evoked depolarization | inhibition, % at 10 µM | 43% of 3,300 active;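 active = fluorescence ratio falls more than 5 SD below the full-stimulation control mean, in both duplicate runs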;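 note: integrated fluorescence ratio of peak minus minimum over baseline after agonist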
TRPC6 act conf = mouse TRPC6 activator confirmation. shares compounds with TRPC6 inh. HEK293-TRPC6 membrane potential dye fluorescence, FDSS. activation, % at 10 µM. 11% of 2,800 active;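 active = ratio signal rise beyond 5 SD above unstimulated control wells' mean, seen in both duplicate runs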;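 note: plate controls were buffer EC0 wells for no effect and acetylcholine ECmax response for full effect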
Active calls of the source: *; i = inactive; x = no result given. This is a sample that favours compounds with a hit; in the whole collection about 2.3% have one here.

SMILES	TRPC6 inh	TRPC6 act	TRPC4 act	TRPC4 block	TRPC4 potent	HEK293 MPD ctr-2	HEK293 MPD ctr 2-2	TRPC4/MOR mod	TRPC4/MOR inh 2	TRPC6 block conf	TRPC6 act conf	others
CN1CCC(N(C)c2nc(-c3ccc([N+](=O)[O-])cc3)nc3ccccc23)CC1	-11.1*	i	i	i	i	-296.5%*	69.0%*	-55.5%*	57.0%*	67.5%*	i
CN1CCc2nc3sc(C#N)c(N)c3c(-c3cccs3)c2C1	-9.19*	i	i	i	i	-191.5%*	i	-31.5%*	34.0%*	i	i
CCN(CC)CCCOC(=O)C(OC(C)C)(c1ccccc1)c1ccccc1	-9.05*	i	i	i	i	x	x	x	x	57.0%*	x	TRPC4 spec 2=65.5%*;TRPC4 spec=39.5%*;HEK293 MPD ctr 2-1=i;HEK293 MPD ctr-1=21.9%*
CN1CCN(Cc2ccc3ccccc3c2)CC1	i	i	i	i	i	x	x	x	x	x	x
C[n+]1c(-c2ccccc2)c2cc(N)ccc2c2ccc(N)cc21	-6.7*	i	i	i	i	-208.5%*	80.0%*	-73.0%*	67.5%*	56.5%*	i
C[n+]1c(-c2ccccc2)cc(-c2ccc(Cl)cc2)cc1-c1ccccc1	i	i	i	i	i	x	x	x	x	x	x
Cc1cccc(CCNCc2cc3cccc(C)c3[nH]c2=O)c1	-10.1*	i	i	i	i	x	x	x	x	102.4%*	i	TRPC4 spec 2=15.0%*;TRPC4 spec=-12.9%*;HEK293 MPD ctr 2-1=25.0%*;HEK293 MPD ctr-1=i
Cc1[nH]c2ccccc2c1CCCNC1CCCCC1	-5.66*	i	i	i	i	i	i	i	44.0%*	i	i
CCNc1cc(N2CCNCC2)ccc1[N+](=O)[O-]	-5.69*	i	i	i	35*	-214.5%*	i	-34.5%*	37.5%*	i	i
Cc1ccsc1C(=O)C1CCCN(Cc2sc(N(C)C)nc2Cl)C1 (stereo not given)	i	i	i	i	i	x	x	x	x	x	x
O=c1[nH]c(=O)n(Cc2ccc(F)cc2)c(O)c1C=NCCCn1ccnc1	i	i	i	i	i	x	x	x	x	x	x
Cc1cccc(CCNCc2cc3cc(C)cc(C)c3[nH]c2=O)c1	-5.92*	i	i	i	i	i	65.0%*	-18.0%*	93.5%*	82.0%*	i
Cc1ccc(C)c(-n2c(C)nc3ccccc3c2=O)c1	i	i	i	i	i	x	x	x	x	x	x
CCn1ccnc1CN1CCCC(C(=O)c2cc(Cl)ccc2OC)C1 (stereo not given)	i	i	i	i	i	x	x	x	x	x	x
CCc1ccccc1N1C(=O)/C(=C/c2ccc(N3CCN(C)CC3)o2)C(=O)NC1=S	i	i	i	i	i	x	x	x	x	x	x
CCOc1cccc(=NC2CCCCC2)c2c(C)n(C)c(C)c12	-7.5*	i	i	i	i	x	x	x	x	i	i	TRPC4 spec 2=50.5%*;TRPC4 spec=6.9%*;HEK293 MPD ctr 2-1=-69.0%*;HEK293 MPD ctr-1=i
O=C(O)Cc1cnc[nH]1	i	i	i	i	i	x	x	x	x	x	x
CN1CCN(CCC(C#N)(c2ccccc2)c2ccccc2)CC1	-7.24*	i	i	i	i	x	x	x	x	i	x	TRPC4 spec 2=i;TRPC4 spec=2.6%*;HEK293 MPD ctr 2-1=15.0%*;HEK293 MPD ctr-1=7.2%*
Cc1[nH]c2ccccc2c1CCN	i	i	i	i	i	x	x	x	x	x	x
Cc1ccc(OP(=O)(O)Oc2ccc(C)cc2)cc1	-6.45*	i	i	i	i	i	i	i	i	i	x
CCOc1ccc(Cl)cc1CNCCc1ccccc1F	i	i	i	i	i	x	x	x	x	x	x
CC(C)Oc1cccc(NC(=O)c2cccn(Cc3ccc4c(c3)OC(F)(F)O4)c2=O)c1	i	i	i	i	i	x	x	x	x	x	x
Clc1ccc2c(c1)C(c1ccccc1Cl)=NCc1nnc(N3CCN(CCSc4ccccc4)CC3)n1-2	i	i	i	i	i	x	x	x	x	x	x
CCCCn1c(O)c(C(=O)/C=C/c2c[nH]c3ccccc23)c(=O)[nH]c1=O	i	247*	i	i	i	941.0%*	i	586.0%*	i	i	212.5%*
Cc1[nH]n(-c2ccccc2)c(=O)c1C(c1ccc([N+](=O)[O-])cc1)c1c(C)[nH]n(-c2ccccc2)c1=O	-5.9*	i	i	i	i	i	i	i	37.5%*	42.5%*	i
CCCCCSc1cc(OC)c(CCN(C)C)cc1OC	-5.3*	i	i	i	i	i	i	i	51.5%*	49.5%*	i
CC1CCC(NCCc2ccc3c(c2)OCO3)CC1 (stereo not given)	i	i	i	i	i	x	x	x	x	x	x
CCOC(=O)c1c(N)n(CCN2CCCCC2)c2nc3ccccc3nc12	-5.87*	i	i	i	i	-135.0%*	i	-28.0%*	56.0%*	56.5%*	i
Cc1ccc2cc(CNCCc3ccccc3C)c(=O)[nH]c2c1	-5.12*	i	i	i	i	i	i	i	77.5%*	45.5%*	i
FC(F)(F)c1cccc(NC2=NCCCS2)c1	i	i	i	i	i	x	x	x	x	x	x
